Experimental data published in article PMC5824357 (RNA, 2018).
Ends that are not written are not given here. MBP = not defined here; MS2 = not defined here; HA = not defined here

Legend:
[1] = test system: β-globin-6xMS2bs reporter; experiment: Tethering assay in human HEK293T cells; assay type: cell-based; details: MS2-HA-tagged, three independent experiments
endogenous NOT3 = experiment: SBP pull-down in HEK293T cells, NOT3; assay type: binding, human
Method in brief: (§1)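 HEK293T cells expressed V5-SBP-tagged full-length test protein, with V5-SBP-MBP as negative control. SBP pull-down from lysates was done in the presence of RNaseA. Input (1.5% of V5-SBP proteins, 1% of endogenous CCR4–NOT subunits) and bound fractions (10% and 30%, respectively) were analysed by western blotting with ECL detection.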

Hs CCR4-NOT subcomplexes = experiment: In vitro MBP pull-down, other Hs CCR4–NOT subcomplexes; assay type: binding, human; details: NOT1-10-11 module, catalytic module, CD, NOT3 N-terminal coiled coil, MBP-tagged Bam, pH 7.5, 1 h
Method in brief: (§2)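 Proteins were expressed in E. coli BL21 (DE3) Star overnight at 20°C. Tethered-protein constructs carried an N-terminal MBP tag and were purified by amylose resin, anion exchange and gel filtration. MBP (20 µg, negative control) or MBP fusion (40 µg) was incubated 1 h with equimolar purified CCR4–NOT modules plus amylose resin. Beads were washed five times and eluted with 25 mM maltose. Eluates were TCA-precipitated and analysed by SDS-PAGE/Coomassie.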

F-Luc-5BoxB mRNA [2] = experiment: Tethering assay in S2 cells, F-Luc-5BoxB reporter; assay type: cell-based, Drosophila melanogaster
CCR4 (GFP-tagged) = experiment: Coimmunoprecipitation in S2 cells, CCR4; assay type: binding, Drosophila melanogaster; details: HA-tagged Bam, S2 cell lysates, RNaseA
[3] = test system: catalytic module (containing Hs CCR4a); experiment: In vitro MBP pull-down, Hs catalytic module; assay type: binding, human; details: recombinant proteins
endogenous CAF40 = experiment: SBP pull-down in HEK293T cells, CAF40; assay type: binding, human; details: V5-SBP-tagged, wild-type HEK293T, RNaseA
Method in brief: as §1

Hs CN9BD–CAF40 complex = experiment: In vitro MBP pull-down, human CN9BD–CAF40; assay type: binding; details: MBP-tagged proteins, amylose resin, 50 mM HEPES pH 7.5, 200 mM NaCl, 2 mM DTT, 1 h; SDS-PAGE, Coomassie
Method in brief: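 The Hs complex was MBP-NOT1-CN9BD (V1351–L1588) co-expressed in E. coli with His6-CAF40 (R19–E285), purified on amylose, tags removed by HRV3C, then heparin and gel filtration. MBP (20 µg, control) or MBP fusion (40 µg) was incubated 1 h with equimolar complex and amylose resin. Beads were washed five times, eluted with 25 mM maltose, TCA-precipitated and analysed by SDS-PAGE/Coomassie.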

Dm CAF40 (V186E) = experiment: Coimmunoprecipitation in S2 cells, CAF40 V186E; assay type: binding, Drosophila melanogaster; details: HA-tagged Bam, S2 cell lysates, RNaseA
NOT3 (GFP-tagged) = experiment: Coimmunoprecipitation in S2 cells, NOT3; assay type: binding, Drosophila melanogaster; details: HA-tagged Bam, S2 cell lysates, RNaseA
NOT1 (GFP-tagged) = experiment: Coimmunoprecipitation in S2 cells, NOT1; assay type: binding, Drosophila melanogaster; details: HA-tagged Bam, S2 cell lysates, RNaseA
HA-tagged CCR4 = experiment: SBP pull-down in HEK293T cells, CCR4; assay type: binding
Method in brief: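 Control or CAF40-null HEK293T cells coexpressed HA-CCR4 with V5-SBP-tagged full-length test protein or V5-SBP-MBP negative control. SBP pull-down was done in lysates containing RNaseA. Input (1.5% V5-SBP proteins, 1% CCR4–NOT subunits) and bound (10% and 30%) fractions were western blotted with ECL detection.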

Dm CAF40 (GFP-tagged) = experiment: Coimmunoprecipitation in S2 cells, CAF40; assay type: binding, Drosophila melanogaster; details: HA-tagged Bam, S2 cell lysates, RNaseA
[4] = test system: Dm NOT1-CN9BD–CAF40 complex; experiment: In vitro MBP pull-down, Dm CN9BD–CAF40; assay type: binding, Drosophila melanogaster; details: MBP-tagged proteins, amylose resin, 50 mM HEPES pH 7.5, 200 mM NaCl, 2 mM DTT, 1 h; SDS-PAGE, Coomassie
Method in brief: as §2

NOT2 (GFP-tagged) = experiment: Coimmunoprecipitation in S2 cells, NOT2; assay type: binding, Drosophila melanogaster; details: HA-tagged Bam, S2 cell lysates, RNaseA
[5] = test system: Dm NOT1-CN9BD–CAF40 complex (containing CAF40 V186E or 2xMut); experiment: In vitro MBP pull-down, Dm CN9BD–CAF40 with CAF40 mutants; assay type: binding, Drosophila melanogaster; details: MBP-tagged Bam, pH 7.5, 1 h
Method in brief: as §2

F-Luc-5BoxB mRNA [6] = experiment: mRNA half-life in S2 cells after actinomycin D; assay type: cell-based, Drosophila melanogaster; details: actinomycin D 5 µg/ml; northern blot
Method in brief: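 S2 cells were Effectene-transfected with F-Luc-5BoxB reporter, R-Luc control and λN-HA-tagged test protein. Three days post-transfection they were treated with actinomycin D (5 µg/ml final) and collected at successive time points. Reporter mRNA remaining was measured by northern blotting of total RNA.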

endogenous NOT1 = experiment: SBP pull-down in HEK293T cells, NOT1; assay type: binding, human
Method in brief: as §1

endogenous NOT2 = experiment: SBP pull-down in HEK293T cells, NOT2; assay type: binding, human
Method in brief: as §1

F-Luc-5BoxB-A95C7-HhR = experiment: Tethering assay in S2 cells, F-Luc-5BoxB-A95C7-HhR reporter; assay type: cell-based, Drosophila melanogaster
[7] = V5-SBP-tagged, wild-type HEK293T, RNaseA

CBM alone fused to MBP: MS2-HA-MBP-Bam 13–36 ({MS2-HA-MBP}-DDQQLDHNFKQMEEHLALMVEGNE; reading uncertain; UniProt P22745 13-36, looked up, fragment)
degradation/repression of β-globin-6xMS2bs reporter [1]: as active as full-length Bam

B1: Bam: Drosophila melanogaster Bag-of-marbles, Uniprot P22745, residues 1–442, variously tagged (protein)
chain: MLNARDVCPEGNDDQQLDHNFKQMEEHLALMVEGNENEDPRKATCEYEDTNEDGATCTSGVLSEIQENFGRLRLCDVTAPLLEFHGLDCLQQIQKRSRHFAFDGSPAKKSRSGGVLVTGPKQKQLQKENVWNRKSKGSASADNIEKLPITIEKLHMIGLHGDCLEHNAVLRLMNLFRSLHDHLTADLGFSRQNSMPSDYLFDMPVKSTMPKSLNVRYQLQVLCTKVERFLVQQRRTLEANRHFDFEKYDECDKLLKGFASYLDNFKLLLKPKMRNRNGNSGSNADKFHTQRMERLLIGLRDWIKAAHLSVHVFNWEMDLEHRYSGAMTESHKSLNERAILLSGAELRAAEARGISAEDLFIAQRYKLGGPIYCVLEQHEFLSALIANPETYFPPSVVAICGPQKLGAVSMEQPSASEEEFEETEEVPSSPPRHTGRVPRFRS
modifications: left off: MBP, N-terminal, kept
pull-down of endogenous NOT3, CAF40-null cells (endogenous NOT3; CAF40-null HEK293T): did not interact with endogenous NOT1, NOT2 and NOT3 | pull-down of endogenous NOT3 (endogenous NOT3; [7]): pulled down all of the tested subunits | interaction in pull-down with any other subcomplex (Hs CCR4-NOT subcomplexes): not with any other subcomplex | tethering activity in CAF40-depleted cells (F-Luc-5BoxB mRNA [2]; CAF40 KD (∼10% of control levels)): partially suppressed Bam activity | repression in CAF40-depleted cells complemented with CAF40 V186E (F-Luc-5BoxB mRNA [2]; CAF40 KD + CAF40 V186E): not by expression of the CAF40 V186E mutant | repression in CAF40-depleted cells complemented with wild-type CAF40 (F-Luc-5BoxB mRNA [2]; CAF40 KD + wild-type CAF40): restored by transient expression of wild-type CAF40 | F-Luc-5BoxB mRNA degradation in DCP2-depleted cells (F-Luc-5BoxB mRNA [2]; DCP2 knockdown, DCP2 E361Q overexpressed): impaired | F-Luc activity in DCP2-depleted cells (F-Luc-5BoxB mRNA [2]; DCP2 knockdown, DCP2 E361Q overexpressed, F-Luc activity): not restored | tethering activity in cells overexpressing CAF40 V186E (F-Luc-5BoxB mRNA [2]; GFP-CAF40 V186E overexpressed): suppressed in cells overexpressing the CAF40 V186E mutant | tethering activity in cells overexpressing CAF40 wild-type (F-Luc-5BoxB mRNA [2]; GFP-CAF40 wild-type overexpressed): not when CAF40 wild-type was overexpressed | F-Luc-5BoxB mRNA degradation after NOT1 depletion (F-Luc-5BoxB mRNA [2]; NOT1-depleted S2 cells): partially suppressed degradation of F-Luc-5BoxB mRNA | coimmunoprecipitation with CCR4 (CCR4 (GFP-tagged)): interacted with NOT1, NOT2, NOT3, CCR4, and CAF40 | direct interaction with the catalytic module [3]: did not observe a direct interaction | displacement of CAF1-NOT1 subcomplex from CCR4a [3]: did not competitively displace the CAF1-NOT1 subcomplex from CCR4a | pull-down of endogenous CAF40 (endogenous CAF40): pulled down all of the tested subunits | interaction in pull-down (Hs CN9BD–CAF40 complex): interacted only with the CN9BD–CAF40 module | coimmunoprecipitation with CAF40 V186E (Dm CAF40 (V186E)): sufficient to abolish binding to full-length Bam in cell lysates | coimmunoprecipitation with NOT3 (NOT3 (GFP-tagged)): interacted with NOT1, NOT2, NOT3, CCR4, and CAF40 | coimmunoprecipitation with NOT1 (NOT1 (GFP-tagged)): interacted with NOT1, NOT2, NOT3, CCR4, and CAF40 | pull-down of HA-tagged CCR4, CAF40-null cells (HA-tagged CCR4; CAF40-null HEK293T): did not interact | pull-down of HA-tagged CCR4 (HA-tagged CCR4; [7]): as well as HA-tagged CCR4 | coimmunoprecipitation with CAF40 (Dm CAF40 (GFP-tagged)): interacted with NOT1, NOT2, NOT3, CCR4, and CAF40 | interaction in pull-down [4]: also interacted with the Dm CN9BD–CAF40 module | coimmunoprecipitation with NOT2 (NOT2 (GFP-tagged)): interacted with NOT1, NOT2, NOT3, CCR4, and CAF40 | disruption of interaction by V186E substitution in CAF40 ([5]; CAF40 V186E): sufficient to disrupt the interaction with Bam in vitro | disruption of interaction by 2xMut in CAF40 ([5]; CAF40 Y139D, G146W (2xMut)): sufficient to disrupt the interaction with Bam in vitro | mRNA half-life (F-Luc-5BoxB mRNA [6]): shortening of the mRNA half-life | pull-down of endogenous NOT1, CAF40-null cells (endogenous NOT1; CAF40-null HEK293T): did not interact with endogenous NOT1, NOT2 and NOT3 | pull-down of endogenous NOT1 (endogenous NOT1; [7]): pulled down all of the tested subunits | pull-down of endogenous NOT2, CAF40-null cells (endogenous NOT2; CAF40-null HEK293T): did not interact with endogenous NOT1, NOT2 and NOT3 | pull-down of endogenous NOT2 (endogenous NOT2; [7]): pulled down all of the tested subunits | repression of deadenylation-resistant reporter (F-Luc-5BoxB-A95C7-HhR): repressed the expression of this reporter in S2 cells
